SMILES strings stand for the structures. Active and inactive are the calls of the source. No cut-off for these calls is given here.

The values that follow come from ChEMBL document CHEMBL4622928, “Discovery of 5-(4-methylpiperazin-1-yl)-2-nitroaniline derivatives as a new class of SIRT6 inhibitors” (Bioorg Med Chem Lett, 2020).

Experiment [1] has as its target T1, NAD-dependent protein deacylase sirtuin-6 (Homo sapiens, UniProt Q8N6T7). Briefly: Binding affinity to SIRT6 (unknown origin) by isothermal titration calorimetry. (In general: Isothermal titration calorimetry measures the heat released or taken up as one component is titrated into another.)
The subject of a further experiment is Mus musculus. Briefly: Antidiabetic activity in mouse model of type-2 diabetes mellitus assessed as reduction in blood glucose at 7.5 to 30 mg/kg, ip. The format is functional, organism-based. An outline of the steps: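 High-fat-diet-fed mice served as the type 2 diabetes model. Compound was given by intraperitoneal injection, and blood glucose and body weight were followed over time.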

A further experiment deals with Histone deacetylase 1 (Homo sapiens, UniProt Q13547). Briefly: Inhibition of HDAC1 (unknown origin). The procedure, abridged: (§1)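 Each deacetylase was run in a Fluor de Lys (FDL) fluorogenic deacetylation assay as a selectivity screen, with compound tested at concentrations up to 200 μM. IC50 was estimated from the dose-response.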
For a further experiment, the target named is Histone deacetylase 2 (Homo sapiens, UniProt Q92769). As to the kind of experiment: Inhibition of HDAC2 (unknown origin). An outline of the steps:
as §1

Another experiment concerns the target Histone deacetylase 3 (Homo sapiens, UniProt O15379). As to the kind of experiment: Inhibition of HDAC3 (unknown origin). An outline of the steps:
as §1

A further experiment concerns the target Histone deacetylase 4 (Homo sapiens, UniProt P56524). As to the kind of experiment: Inhibition of HDAC4 (unknown origin). An outline of the steps: as §1
The target of experiment [2] is T2, Protein deacetylase HDAC6 (Homo sapiens, UniProt Q9UBN7).
T2 sequence (Q9UBN7 whole entry): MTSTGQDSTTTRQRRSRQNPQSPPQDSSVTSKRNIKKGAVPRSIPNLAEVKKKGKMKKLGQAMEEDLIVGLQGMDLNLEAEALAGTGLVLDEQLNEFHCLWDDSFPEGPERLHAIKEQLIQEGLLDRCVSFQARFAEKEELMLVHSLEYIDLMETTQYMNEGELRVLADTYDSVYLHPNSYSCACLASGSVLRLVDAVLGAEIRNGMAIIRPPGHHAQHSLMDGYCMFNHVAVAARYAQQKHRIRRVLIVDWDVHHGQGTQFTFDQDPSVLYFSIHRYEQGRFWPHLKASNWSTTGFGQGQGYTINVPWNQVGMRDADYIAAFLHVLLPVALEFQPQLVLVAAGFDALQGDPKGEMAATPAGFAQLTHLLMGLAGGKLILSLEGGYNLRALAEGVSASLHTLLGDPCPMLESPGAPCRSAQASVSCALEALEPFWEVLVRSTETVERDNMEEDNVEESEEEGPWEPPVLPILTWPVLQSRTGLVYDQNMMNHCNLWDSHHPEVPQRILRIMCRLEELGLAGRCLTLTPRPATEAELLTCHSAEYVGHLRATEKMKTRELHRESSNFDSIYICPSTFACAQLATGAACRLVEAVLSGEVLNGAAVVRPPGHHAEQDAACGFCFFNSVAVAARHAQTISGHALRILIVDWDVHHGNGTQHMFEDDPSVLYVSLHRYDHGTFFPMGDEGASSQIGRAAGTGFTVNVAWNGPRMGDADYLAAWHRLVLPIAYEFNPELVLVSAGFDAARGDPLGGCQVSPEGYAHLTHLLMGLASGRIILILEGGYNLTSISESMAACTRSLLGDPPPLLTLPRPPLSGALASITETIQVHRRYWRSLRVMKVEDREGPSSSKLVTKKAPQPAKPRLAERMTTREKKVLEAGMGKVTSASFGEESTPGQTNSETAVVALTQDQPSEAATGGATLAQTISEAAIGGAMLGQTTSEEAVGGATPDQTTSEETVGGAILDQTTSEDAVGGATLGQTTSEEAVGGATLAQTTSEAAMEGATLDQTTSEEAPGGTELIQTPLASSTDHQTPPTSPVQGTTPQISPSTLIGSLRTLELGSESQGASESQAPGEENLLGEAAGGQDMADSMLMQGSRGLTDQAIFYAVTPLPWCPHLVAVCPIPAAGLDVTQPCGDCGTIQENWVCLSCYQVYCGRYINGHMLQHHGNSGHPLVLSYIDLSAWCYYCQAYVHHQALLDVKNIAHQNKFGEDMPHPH
Briefly: Inhibition of HDAC6 (unknown origin). The procedure, abridged: as §1

Experiment [3] has as its target T3, Polyamine deacetylase HDAC10 (Homo sapiens, UniProt Q969S8).
T3 sequence (Q969S8 whole entry): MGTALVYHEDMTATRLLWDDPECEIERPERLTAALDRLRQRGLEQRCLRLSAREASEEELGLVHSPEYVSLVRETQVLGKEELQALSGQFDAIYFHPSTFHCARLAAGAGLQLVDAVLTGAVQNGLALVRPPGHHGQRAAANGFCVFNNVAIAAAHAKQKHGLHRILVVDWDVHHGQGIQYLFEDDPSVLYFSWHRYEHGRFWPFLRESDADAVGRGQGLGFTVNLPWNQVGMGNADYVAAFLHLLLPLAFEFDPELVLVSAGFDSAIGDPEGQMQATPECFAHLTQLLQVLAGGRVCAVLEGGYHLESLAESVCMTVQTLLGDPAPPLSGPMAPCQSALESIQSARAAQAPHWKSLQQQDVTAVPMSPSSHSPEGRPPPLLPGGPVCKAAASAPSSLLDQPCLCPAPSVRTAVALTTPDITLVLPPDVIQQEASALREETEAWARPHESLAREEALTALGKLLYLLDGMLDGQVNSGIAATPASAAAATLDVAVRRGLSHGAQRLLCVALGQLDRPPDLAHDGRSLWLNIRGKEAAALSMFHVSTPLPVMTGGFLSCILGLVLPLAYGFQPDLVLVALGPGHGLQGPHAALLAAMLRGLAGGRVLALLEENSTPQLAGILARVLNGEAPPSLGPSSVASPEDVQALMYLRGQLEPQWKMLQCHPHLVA
Briefly: Inhibition of HDAC10 (unknown origin). The procedure, abridged: as §1

The target in a further experiment is T4, Histone deacetylase 11 (Homo sapiens, UniProt Q96DB2).
T4 sequence (Q96DB2 whole entry): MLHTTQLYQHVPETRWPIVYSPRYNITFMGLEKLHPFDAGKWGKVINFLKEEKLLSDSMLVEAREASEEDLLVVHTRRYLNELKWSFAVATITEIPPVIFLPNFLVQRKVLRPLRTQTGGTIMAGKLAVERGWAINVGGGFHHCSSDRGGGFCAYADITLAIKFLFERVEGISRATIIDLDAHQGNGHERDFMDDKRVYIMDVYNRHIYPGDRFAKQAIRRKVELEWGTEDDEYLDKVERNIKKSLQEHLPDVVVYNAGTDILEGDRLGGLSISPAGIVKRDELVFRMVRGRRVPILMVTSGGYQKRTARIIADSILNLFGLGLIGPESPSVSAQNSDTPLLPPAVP
As to the kind of experiment: Inhibition of HDAC11 (unknown origin). An outline of the steps:
as §1

The target of experiment [4] is T1, NAD-dependent protein deacylase sirtuin-6. Briefly: Inhibition of SIRT6 in human BxPC3 cells assessed as increase in […] expression measured after 48 hrs by Western blot analysis. The format is cell-based. The following applies: BXPC-3. An outline of the steps: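 BxPC-3 cells were exposed to 0.78, 1.56, 3.13, 6.25, 12.5 and 25 μM compound for 48 h. Histone H3K9ac and H3K18ac levels were then assessed by western blot, with β-actin as the loading control. Acetylation increase is read as cellular SIRT6 deacetylase inhibition.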
Background: Immunoblotting shows a protein as a band on a membrane.

Another experiment relates to BXPC-3. Briefly: Upregulation of GLUT1 expression in human BxPC3 cells measured after 72 hrs by Western blot analysis. The format is functional, cell-based. The procedure, abridged: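 BxPC-3 cells were exposed to 1.25, 2.5, 5 and 10 μM compound for 72 h. GLUT1 protein was then detected by western blot, with α-tubulin as loading control.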

T1 sequence (Q8N6T7 whole entry): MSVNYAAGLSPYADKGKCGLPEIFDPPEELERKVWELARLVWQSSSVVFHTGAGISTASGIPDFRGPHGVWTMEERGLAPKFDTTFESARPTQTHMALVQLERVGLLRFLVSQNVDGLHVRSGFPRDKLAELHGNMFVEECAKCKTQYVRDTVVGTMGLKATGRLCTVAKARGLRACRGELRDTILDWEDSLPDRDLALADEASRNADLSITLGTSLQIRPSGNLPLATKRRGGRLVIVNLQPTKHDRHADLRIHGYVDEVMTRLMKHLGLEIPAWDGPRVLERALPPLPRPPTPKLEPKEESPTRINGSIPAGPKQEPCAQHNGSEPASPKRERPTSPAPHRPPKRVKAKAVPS
Histone deacetylase 2, sequence (Q92769 whole entry): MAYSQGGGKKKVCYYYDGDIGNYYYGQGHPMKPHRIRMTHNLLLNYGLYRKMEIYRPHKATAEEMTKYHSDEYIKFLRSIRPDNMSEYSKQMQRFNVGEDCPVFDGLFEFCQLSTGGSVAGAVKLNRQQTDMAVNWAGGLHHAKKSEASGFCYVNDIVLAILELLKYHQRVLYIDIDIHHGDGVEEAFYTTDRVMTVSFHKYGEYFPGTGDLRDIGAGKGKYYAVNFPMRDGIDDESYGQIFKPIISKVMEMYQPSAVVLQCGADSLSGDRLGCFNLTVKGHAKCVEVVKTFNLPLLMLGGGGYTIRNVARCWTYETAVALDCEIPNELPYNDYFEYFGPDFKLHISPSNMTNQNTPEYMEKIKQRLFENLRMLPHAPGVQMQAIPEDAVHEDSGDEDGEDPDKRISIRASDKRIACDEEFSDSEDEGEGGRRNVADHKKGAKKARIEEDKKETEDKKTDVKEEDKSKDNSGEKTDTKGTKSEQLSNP
Histone deacetylase 1, sequence (Q13547 whole entry): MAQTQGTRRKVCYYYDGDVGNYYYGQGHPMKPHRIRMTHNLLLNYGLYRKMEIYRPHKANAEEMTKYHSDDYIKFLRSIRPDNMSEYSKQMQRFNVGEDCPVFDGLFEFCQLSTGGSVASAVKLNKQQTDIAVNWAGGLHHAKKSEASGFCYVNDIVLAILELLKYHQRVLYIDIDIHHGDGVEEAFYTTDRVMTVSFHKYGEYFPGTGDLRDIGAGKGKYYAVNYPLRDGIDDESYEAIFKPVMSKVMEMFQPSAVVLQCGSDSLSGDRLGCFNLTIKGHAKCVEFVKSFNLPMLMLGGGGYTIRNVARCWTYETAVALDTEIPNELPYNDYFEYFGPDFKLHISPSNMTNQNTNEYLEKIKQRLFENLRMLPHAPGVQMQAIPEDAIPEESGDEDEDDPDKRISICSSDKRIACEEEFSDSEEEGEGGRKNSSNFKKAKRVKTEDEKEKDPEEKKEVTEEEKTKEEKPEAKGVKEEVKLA
Histone deacetylase 4, sequence (P56524 whole entry): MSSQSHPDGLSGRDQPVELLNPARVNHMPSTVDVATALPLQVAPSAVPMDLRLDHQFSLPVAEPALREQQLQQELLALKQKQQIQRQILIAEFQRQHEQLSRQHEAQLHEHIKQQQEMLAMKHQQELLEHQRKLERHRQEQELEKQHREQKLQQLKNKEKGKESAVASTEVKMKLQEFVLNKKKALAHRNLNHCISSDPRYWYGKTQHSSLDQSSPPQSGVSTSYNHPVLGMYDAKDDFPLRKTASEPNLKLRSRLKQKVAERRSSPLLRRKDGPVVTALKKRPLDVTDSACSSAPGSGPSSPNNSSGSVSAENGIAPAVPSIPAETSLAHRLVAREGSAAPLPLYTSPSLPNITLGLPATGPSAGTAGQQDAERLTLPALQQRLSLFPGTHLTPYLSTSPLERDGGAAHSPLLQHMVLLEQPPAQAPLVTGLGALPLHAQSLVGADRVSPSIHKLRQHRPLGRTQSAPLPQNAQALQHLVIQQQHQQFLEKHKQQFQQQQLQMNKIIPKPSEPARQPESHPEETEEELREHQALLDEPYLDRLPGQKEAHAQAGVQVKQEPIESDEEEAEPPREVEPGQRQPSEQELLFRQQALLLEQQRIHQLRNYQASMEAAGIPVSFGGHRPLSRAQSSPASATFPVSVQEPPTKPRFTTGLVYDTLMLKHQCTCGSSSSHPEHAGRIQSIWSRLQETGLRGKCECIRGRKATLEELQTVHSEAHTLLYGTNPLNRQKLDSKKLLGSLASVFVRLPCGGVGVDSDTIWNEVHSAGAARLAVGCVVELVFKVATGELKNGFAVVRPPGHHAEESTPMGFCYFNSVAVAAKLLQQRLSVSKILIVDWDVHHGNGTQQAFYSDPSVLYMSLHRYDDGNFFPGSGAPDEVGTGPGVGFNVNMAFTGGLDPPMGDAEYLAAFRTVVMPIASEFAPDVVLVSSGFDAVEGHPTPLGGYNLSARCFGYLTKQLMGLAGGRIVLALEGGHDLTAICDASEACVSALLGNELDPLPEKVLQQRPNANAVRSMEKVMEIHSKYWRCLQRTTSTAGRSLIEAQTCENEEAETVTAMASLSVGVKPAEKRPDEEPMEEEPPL
Histone deacetylase 3, sequence (O15379 whole entry): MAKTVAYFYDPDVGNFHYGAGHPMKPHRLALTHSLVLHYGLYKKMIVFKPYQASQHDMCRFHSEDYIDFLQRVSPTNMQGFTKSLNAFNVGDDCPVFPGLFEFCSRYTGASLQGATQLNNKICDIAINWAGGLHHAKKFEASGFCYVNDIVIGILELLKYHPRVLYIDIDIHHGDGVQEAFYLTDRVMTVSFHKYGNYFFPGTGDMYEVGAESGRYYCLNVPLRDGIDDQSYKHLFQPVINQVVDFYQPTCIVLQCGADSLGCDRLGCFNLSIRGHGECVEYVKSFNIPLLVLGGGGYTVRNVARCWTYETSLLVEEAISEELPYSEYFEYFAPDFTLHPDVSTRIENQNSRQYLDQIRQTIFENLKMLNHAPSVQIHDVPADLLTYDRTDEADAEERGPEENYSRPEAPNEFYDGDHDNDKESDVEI

As a reminder, the Kd is the constant that tells how readily two partners part at equilibrium. Lower therefore signals tighter binding. As usually defined, the IC50 is the point on the concentration scale where inhibition reaches its midpoint. A higher IC50 goes with weaker potency in that assay. As to `CN1CCN(c2ccc([N+](=O)[O-])c(N)c2)CC1`, in [1], the dissociation constant (Kd) was 10 µM. The outcome in the experiment on Mus musculus was Active. In addition, the IC50 (against Histone deacetylase 1; on Histone deacetylase 2; against Histone deacetylase 3; on Histone deacetylase 4; in experiment [2]; in experiment [3]) was greater than 200 µM throughout. Besides, the IC50 at Histone deacetylase 11 is greater than 200 µM. Besides, the inhibition result in experiment [4] is “Dose-dependent effect”. Further, the Activity entry in the experiment on BXPC-3 is “Dose-dependent effect”.
